# Screens: PubChem, Sanford-Burnham Center for Chemical Genomics
# STEP block = STEP phosphatase inhibitors, primary screen, biochemical, fluorescence intensity, uHTS; recombinant STEP, OMFP fluorogenic substrate; inhibition, % at 20 µM; actives 0.25% (n = 360,000); AID 588621, 2011;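 active = inhibition at 20 µM, scaled per plate between control wells, above about 37%, limit read from the data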;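 also: 0% = DMSO with enzyme and substrate and 100% = substrate only without enzyme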
# Target sequence (P54829 whole entry, looked up): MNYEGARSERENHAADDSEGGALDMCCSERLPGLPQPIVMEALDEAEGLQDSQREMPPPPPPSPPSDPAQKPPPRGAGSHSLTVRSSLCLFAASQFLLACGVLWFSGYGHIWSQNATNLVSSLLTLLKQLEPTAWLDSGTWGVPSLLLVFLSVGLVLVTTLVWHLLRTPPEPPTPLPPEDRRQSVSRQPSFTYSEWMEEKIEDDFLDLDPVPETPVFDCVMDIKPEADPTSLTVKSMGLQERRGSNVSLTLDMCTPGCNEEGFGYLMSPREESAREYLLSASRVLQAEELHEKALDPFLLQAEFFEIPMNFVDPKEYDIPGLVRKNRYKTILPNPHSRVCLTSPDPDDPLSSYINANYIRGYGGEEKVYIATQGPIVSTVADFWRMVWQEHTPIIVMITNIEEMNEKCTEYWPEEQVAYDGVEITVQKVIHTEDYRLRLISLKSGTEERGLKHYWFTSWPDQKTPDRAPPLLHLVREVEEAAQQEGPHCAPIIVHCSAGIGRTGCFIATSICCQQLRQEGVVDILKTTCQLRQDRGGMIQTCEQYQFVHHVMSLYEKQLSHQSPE
#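 Also added – OMFP at 25 µM · Test system – STEP tyrosine phosphatase · Technique – FITC-channel fluorescence of OMFP product · Schedule – 20 min at room temperature, dark · Evaluation – control-normalized % inhibition with plate pattern correction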
# DNMT1 inh = human DNMT1 methyltransferase inhibitors, primary screen, biochemical, molecular beacon, fluorescence, HinP1I cleavage, uHTS; DNA (cytosine-5)-methyltransferase 1 (Homo sapiens), P26358; inhibition (reported as % activation of signal), % at 10 µM; actives 0.83% (n = 360,000); AID 588458, 2011; in the data active = inhibition above about 50%
# Scp1 inh = Scp-1 phosphatase inhibitors, primary screen, biochemical, colorimetric, uHTS; inhibition, % at 20 µM; actives 0.88% (n = 340,000); Recombinant Scp1, phosphopeptide, malachite green phosphate absorbance; Carboxy-terminal domain RNA polymerase II polypeptide A small phosphatase 1 (Homo …;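 active = inhibition above about 50% at 20 µM, limit read from the data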;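 also: plate controls were DMSO wells with enzyme for no effect and wells lacking enzyme for full effect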
#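 Test system: SCP-1 catalytic domain; Buffer or medium: Acidic Tris acetate buffer with magnesium and detergent; Also added: Phosphorylated 17-residue peptide substrate; Compound: single 20 µM dose, 1% DMSO; Schedule: enzyme reaction 45 min at room temperature, colour 5 min, stabilisation 30 min; Signal: Phosphate-binding colour reagent, absorbance read at 630 nm.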
# SUMO1 PPI mod = modulators of SUMO1 protein-protein interactions, primary screen, biochemical, uHTS | SUMO1 binding to a labelled peptide, TR-FRET, 1 h | inhibition, % at 20 µM | actives 0.33% (n = 360,000); in the data active = inhibition above about 37%
# Target sequence (P63165 whole entry, looked up): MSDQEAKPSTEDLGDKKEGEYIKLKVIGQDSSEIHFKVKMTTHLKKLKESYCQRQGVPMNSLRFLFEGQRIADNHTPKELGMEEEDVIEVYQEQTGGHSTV
# NadD inh = inhibitors of S. aureus NadD, primary screen, biochemical, colorimetric, uHTS; Nicotinate-nucleotide adenylyltransferase NadD (Staphylococcus aureus N315); purified NadD enzyme, colorimetric absorbance read-out; inhibition, % at 20 µM; actives 0.78% (n = 360,000); AID 602399, 2012; in the data active = inhibition above about 26%
# LMPTP inh = LMPTP phosphatase inhibitors, primary screen, biochemical, fluorescence intensity, uHTS; recombinant LMPTP-A, OMFP fluorogenic substrate; inhibition, % at 20 µM; actives 0.22% (n = 360,000); AID 651560, 2012;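 active = compounds that cut the enzyme signal by at least half of the control window in the single-dose screen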;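 also: plate controls were DMSO wells with enzyme plus substrate for no effect and substrate without enzyme for full effect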
#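 test system = LMPTP-A | amount = 0.625 nM LMPTP-A final | reagent = fluorogenic phosphatase substrate OMFP at 400 µM final | incubation = 50 min at room temperature | benchmarks = no-enzyme low control, uninhibited high control | medium = Bis-Tris pH 6.0, DTT, detergent | signal = fluorescence intensity of OMFP turnover product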
# Scp1 confirm = Scp-1 phosphatase inhibitors, retest, confirmation, biochemical, colorimetric, single concentration; shares compounds with Scp1 inh; recombinant SCP-1 catalytic domain, phosphate release, malachite green absorbance; inhibition, % at 20 µM; actives 61% (n = 2,500); AID 540281, 2011;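 also: plate controls were DMSO with enzyme for no effect and buffer wells lacking enzyme for full effect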
# Scp-1 MG ctr = colorimetric readout interference by compounds, confirmation, artefact control for Scp-1 inhibitor project, biochemical, single concentration | shares compounds with Scp1 inh | Colorimetric interference counterscreen, malachite green absorbance 630 nm | apparent inhibition (interference), % at 20 µM | 2,500 tested, under 10 active;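 also: compounds added after enzyme reaction finished so only phosphate colour detection is probed; plate controls were DMSO wells with completed Scp-1 reaction for no effect and substrate wells lacking enzyme for full effect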
# Scp1 DSF = Scp-1 binding by thermal shift, confirmation, orthogonal assay for Scp-1 inhibitor project, biophysical, differential scanning fluorimetry. shares compounds with Scp1 inh. Recombinant SCP1, Sypro Orange thermal shift Tm. thermal shift relative to vanadate control, % at 40 µM. actives 25% (n = 1,500). AID 540329, 2011;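 active = substances whose mean melting-temperature shift, as a percentage of the reference inhibitor's shift, reaches about 5.3%, limit read from the data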;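 also: 0% = Tm of DMSO wells and 100% = Tm with sodium orthovanadate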
# * hit, by the source's call; / = not tested or not shown; ! = not confirmed by another sample. This is a sample that favours compounds with a hit; in the whole collection about 2.4% have one here.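 The calls were made as follows, unless noted: active = inhibition of at least 30% at 20 µM; inactive = the rest.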
SMILES,STEP block,DNMT1 inh,Scp1 inh,SUMO1 PPI mod,NadD inh,LMPTP inh,Scp1 confirm,Scp-1 MG ctr,Scp1 DSF
O=C1CC=C2C3CC4N(CCC45c4ccccc4N1C25)CC3=CCO (configuration not stated),2,3,-3,0,-3,-2,/,/,/
COc1ccc(-c2cc(-c3ccccc3)[n+](C)c(-c3ccccc3)c2)cc1,3,1,8,-19,14,-1,/,/,/
Cn1cc[n+](C)c1P(=S)(c1ccccc1)c1ccccc1,-1,1,19,1,6,-1,/,/,/
COc1ccc(-c2nc3ccccc3c(=O)n2-c2nccs2)cc1,-5,-10,-9,42*,8,-1,/,/,/
C=CC[N+]1(C)CC[C@]23c4c5ccc(O)c4O[C@H]2C(=O)CC[C@@]3(O)[C@H]1C5 (some centres not stated),-4,4,98*,1,4,-1,93*,-8,-24
C[C@]12CCC3C(CC[C@H]4C[C@@H](O)CC[C@]34C)[C@H]1C=CC2=O (some centres not stated),-2,1,56*,1,1,1,-18,-18,/
CC(C)N1C(=O)CC2(CC[N+](C)(CCOC(=O)C(O)(c3ccccc3)c3ccccc3)CC2)C1=O (configuration not stated),-2,2,70*,1,21,-1,102*,-5,-19
C[N+]1(C)C2CCC1CC(OC(=O)c1c[nH]c3ccccc13)C2 (configuration not stated),3,2,54*,2,6,1,-6,-16,/
Cc1cccc(N2C(=O)/C(=C/c3ccc(CN(CCC#N)S(C)(=O)=O)o3)C(=O)NC2=S)c1,3,58*,26,25,20,4,/,/,/
NC(N)=N/N=C/c1ccc(N(c2ccccc2)c2ccccc2)cc1,13,14,-1,100*,13,4,/,/,/
C=CCN1CC[C@]23c4c5ccc(O)c4OC2C(O)C=CC3[C@H]1C5 (some centres not stated),2,2,-1,3,3,-1,/,/,/
COc1cccc(-n2c(O)c(C=NCCN3CCOCC3)c(=O)[nH]c2=O)c1,-3,0,6,6,-5,-3,/,/,/
O=C1NC(=O)N(Cc2ccco2)C(=O)/C1=C/C=C/c1ccco1,40*,97*,81*,92*,19,23,/,/,/
O=C1NC(=O)C(=Cc2cn(CCOc3ccc4c(c3)OCO4)c3ccccc23)C(=O)N1,-17,31,-2,1,43*,3,/,/,/
C=CCCC1(CC(C)C)C(=O)NC(=S)NC1=O,1,-1,-5,6,0,-1,/,/,/
Cn1c(O)c(Cc2cccc(Cl)c2Cl)c(=O)n(C)c1=O,3,2,-13,2,1,-1,/,/,/
CCOC(=O)C1CCN(/C=C2/C(=O)NC(=O)N(Cc3ccco3)C2=O)CC1,6,29,66*,11,3,2,/,/,/
COc1ccc(/C=C2\C(=O)NC(=S)N(C)C2=O)cc1C,95*,94*,100*,72*,-3,0,70*,-16,-9
Cc1ccc(OCCn2cccc2/C=C2/C(=O)NC(=O)N(Cc3ccco3)C2=O)cc1,4,61*,4,17,9,3,/,/,/
Cc1ccc(N2C(=O)NC(=O)/C(=C\C=C\c3ccco3)C2=O)cc1,0,28,2,0,1,0,/,/,/
COC(=O)C1=C(c2ccccc2)C[C@@H]2CC[C@H]1N2C(=O)NCc1cccc2ccccc12,2,0,-5,-3,-3,-1,/,/,/
Cc1ccc(N2C(=O)NC(=O)/C(=C\C=C\c3ccco3)C2=O)cc1C,0,66*,0,3,2,0,/,/,/
C=C(C)Cn1c(=O)n(CC2CS2)c2ccccc21 (configuration not stated),-4,3,-7,-4,-2,-3,/,/,/
O=C(NN=Cc1ccc(N(CCCl)CCCl)cc1)c1cccc([N+](=O)[O-])c1,2,23,93*,13,5,33,72*,-11,3
CC(CC(C#N)(c1ccccc1)c1ccccc1)N1CCOCC1 (configuration not stated),-4,2,-7,0,0,0,/,/,/
SMILES,STEP block,DNMT1 inh,Scp1 inh,SUMO1 PPI mod,NadD inh,LMPTP inh,Scp1 confirm,Scp-1 MG ctr,Scp1 DSF
CCOc1ccc(N=C2SCCCN2C)cc1,1,0,103*,-1,7,-1,86*,-13,-14
C[N+]1(C)C2CCC1CC(OC(=O)c1ccco1)C2 (configuration not stated),-3,0,19,0,1,-2,/,/,/
Cc1ccc(/C=C2/C(=O)NC(=O)N(CC3CCCO3)C2=O)s1 (configuration not stated),3,13,-1,7,3,-3,/,/,/
Brc1ccc2c(c1)-n1nncc1CN(CC1CCCCC1)C2,3,-3,/,11,-6,0,/,/,/
Cc1ccc(S(=O)(=O)c2nc(-c3ccccc3Cl)oc2N(C)C2CCN(C)CC2)cc1,2,-5,-9,-5,-13,0,/,/,/
CCOC(C(=O)OCCC[N+](C)(CC)CC)(c1ccccc1)c1ccccc1,-1,2,3,-6,-3,-3,/,/,/
C[C@]12CCC3[C@@H](CCC4=CC(=O)CC[C@@]43C=O)C1CCC2=O (some centres not stated),-2,3,2,2,-3,1,/,/,/
O=C1CC=C2C3CC4N(CCC45c4cc(O)c(O)cc4N1C25)CC3=CCBr (configuration not stated),84*,91*,12,111*,92*,77*,/,/,/
CCc1sc(C(=O)N2CCC3(CC2)OCCO3)cc1Br,0,1,54*,-2,3,-1,-7,-5,/
